Measurements pooled from the literature.
CYP2A6: Cytochrome P450 2A6 (CYP2A6, Homo sapiens, UniProt P11509)
ABCB1: ATP-dependent translocase ABCB1 (ABCB1, Homo sapiens, UniProt P08183)

| SMILES | target | assay | test system | conditions | measurement | result |
| --- | --- | --- | --- | --- | --- | --- |
| CCc1cc(/C(C)=N/OCc2ccc(C3CCCCC3)c(C(F)(F)F)c2)ccc1CN1CC(C(=O)O)C1 | CYP2A6 | enzyme activity, inhibitor | human, liver microsomes | 200 µM, 20 min | inhibition | 30.6% |
| Cc1cc(Nc2ncnc3ccc(NC4=NC(C)(C)CO4)cc23)ccc1Oc1ccn2ncnc2c1 | ABCB1 | – | MDCK-MDR1, Caco-2 | 1 µM, 1 h, pH 7.4 | efflux ratio | 9.48 |
| Cc1ccc(C(=O)N2CCOC[C@H]2Cc2cccc(-n3nccn3)c2)c(-n2nccn2)c1 | CYP2A6 | enzyme activity, inhibitor | human, liver microsomes | 100 µM | inhibition | 19% |
| CC[C@H](C)C(=O)N1CCC(NC(=O)Nc2ccc(OC(F)(F)F)c(F)c2)CC1 | ABCB1 | transporter efflux, inhibitor, fluorescence | – | 10 µM | inhibition | < 25% |
| C[C@]12CCCN1CC1=NNC(=O)c3cc(F)cc4[nH]c2c1c34 | ABCB1 | – | MDCK-MDR1 | 10 µM | Papp A→B | 25.5 ×10⁻⁶ cm/s |
| CC1(C)CCC2(CC1)N[C@@H](C(=O)N[C@@H]1CC[C@@H](C(N)=O)OC1)[C@H](c1ccnc(Cl)c1F)[C@]21C(=O)Nc2cc(Cl)ccc21 | ABCB1 | – | Caco-2 | 3 µM, 2 h | efflux ratio | 14.1 |
| C=C[C@H]1C[N@@]2CC[C@H]1C[C@@H]2[C@@H](O)c1ccnc2ccc(OC)cc12 | ABCB1 | – | MDCK-MDR1 | 5 µM | Papp B→A | 40.6 ×10⁻⁶ cm/s |
| O=C(O)CSc1nnc(Br)n1-c1ccc(C2CC2)c2ccccc12 | Multidrug and toxin extrusion protein 2 (SLC47A2, Homo sapiens, UniProt Q86VL8) | transporter uptake, inhibitor | HEK293 | 100 µM, 2 min | inhibition | -9% |
| COCCc1ccc(OCC(O)CNC(C)C)cc1 (stereo not shown) | ABCB1 | – | MDCK-MDR1 | 5 µM | Papp A→B | 32.1 ×10⁻⁶ cm/s |
| C[C@H]1O[C@@H](O[C@H]2[C@@H](O)C[C@H](O[C@H]3[C@@H](O)C[C@H](O[C@H]4CC[C@@]5(C)[C@H](CC[C@@H]6[C@@H]5C[C@@H](O)[C@]5(C)[C@@H](C7=CC(=O)OC7)CC[C@]65O)C4)O[C@@H]3C)O[C@@H]2C)C[C@H](O)[C@@H]1O | ABCB1 | – | human, plasma | oral, 0.5 mg | half-life | 42.5 h |
